# An excerpt weighted towards active compounds, which were near 1.8% of everything screened.
# 697 NFkB inh: inhibitors of the PMA/ionomycin-induced NF-kB reporter in 697 B cells; 697 B-cell NF-kB luciferase reporter, 16 h; inhibition, % at 4 µM; 0.33% of 330,000 active; AID 435022; in the data active = inhibition above about 35%
# Lipid droplet: hepatic lipid droplet formation modulation. AML12 mouse hepatocytes, oleate lipid droplets, BODIPY imaging. inhibition, % at 6.5 µM. 0.4% of 240,000 active. AID 1656;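 active = lipid droplet intensity inhibited by at least 50%, with more than 500 cells counted; inconclusive = wells with under 300 cells, treated as cytotoxic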
#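 System: AML12 hepatocytes (mouse). Probe or stimulus: oleic acid at 100 µM to induce lipid droplet formation. Times: overnight treatment with compound plus oleate. Detection: Image-based BODIPY and DAPI two-channel analysis. Evaluation: percent inhibition of filter-corrected integrated lipid droplet intensity per well.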
# Jurkat NFkB inh: inhibitors of the PMA/ionomycin-induced NF-kB reporter in Jurkat cells; 0.53% of 330,000 active; PMA/ionomycin-induced NF-kB luciferase reporter, luminescence; inhibition, % at 4 µM; in the data active = inhibition above about 50%
# H9c2 TAG inh: reduces triacylglycerol accumulation in H9c2 cells. Nile Red lipid (TAG) fluorescence; cells loaded with 200 µM oleic acid. 0.66% of 230,000 active. inhibition, % at 12.5 µM. AID 651582;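 active = pattern-corrected inhibition of lipid staining of at least 50% with the nuclear-stain viability signal not falling by more than 50%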;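 also: 0% = DMSO wells and 100% = triacsin C control wells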
# Gli-Sufu antag: blocks Gli-Sufu signaling in a luciferase reporter | Sufu-KO-LIGHT fibroblasts, Gli luciferase reporter luminescence | inhibition, % at 5 µM | 0.74% of 340,000 active;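 active = inhibition above about 55%, limit read from the data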;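 also: 0% = DMSO-treated cells and 100% = wells with medium but no cells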
# iPSC survival up: enhancers of human iPSC single-cell survival; hiPSC single-cell survival, ATPlite luminescence; 100% = ROCK inhibitor wells, 0% = DMSO; survival enhancement, % at 20 µM; 0.044% of 360,000 active; in the data active = survival enhancement above about 18%;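 also: cells exposed to compounds for 16 hours before the ATP read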
# Hep lipid conf: hepatic lipid droplet formation inhibition, confirmed. AML12 mouse hepatocytes, BODIPY lipid droplet imaging; droplets induced with 100 µM oleic acid. AID 463183. shares compounds with Lipid droplet. inhibition, % at 5.2 µM. 65% of 870 active;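 active = inhibition of lipid droplet metric at least 50%, with more than 300 cells in each of four replicates; inconclusive = wells under 300 cells, flagged as toxic or low count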;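 also: plate controls were DMSO with oleic acid for no effect and 5 µM Triacsin-C for full effect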
# AML12 tox img: toxic to AML12 mouse hepatocytes in counter-screen. z-score at 5 µM. 3% of 870 active. shares compounds with Lipid droplet. DAPI nuclear morphology cytotoxicity imaging; hits give high values; cells fed 100 µM oleate overnight; in the data active = z-score above about 6.3;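 also: compound exposure lasted overnight at 37 °C before fixation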
# AML12 tox ATP: confirmation of cytotoxicity in AML12 mouse hepatocytes; 530 tested, under 10 active; cytotoxicity, % at 50 µM; AID 463219; AML12 mouse hepatocyte viability, ATP luminescence; cells loaded with 100 µM oleic acid; shares compounds with Lipid droplet;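 active = cytotoxicity above 50% in each of four replicates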;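 also: compound exposure lasted overnight at 37 °C before the ATP read; 0% = DMSO-treated cells and 100% = wells with no cells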
# Jurkat NFkB conf: lowers PMA/ionomycin-induced NF-kB signal in Jurkat cells. shares compounds with Jurkat NFkB inh. Jurkat NF-kB luciferase, 16 h. inhibition, % at 4 µM. 27% of 2,700 active;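 active = inhibition reaching about 45% at 4 µM in either replicate, limit read from the data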;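 also: plate controls were PMA/ionomycin stimulated DMSO wells for no effect and unstimulated DMSO wells for full effect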
# 697 NFkB conf: lowers PMA/ionomycin-induced NF-kB signal in 697 B cells; shares compounds with 697 NFkB inh; 697 B-cell NF-kB luciferase, 16 h; inhibition, % at 4 µM; 35% of 2,000 active; AID 449746; in the data active = inhibition mostly above about 28%, no sharp cut-off; inactive = mostly below about 22%
# Gli-Sufu confirm: confirmation of Gli-SUFU pathway antagonists; shares compounds with Gli-Sufu antag; Sufu-KO-LIGHT cells, Gli luciferase reporter, luminescence; inhibition, % at 5 µM; 40% of 2,500 active; AID 602428;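 active = mean inhibition at 5 µM reaching about 45%, limit read from the data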;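 also: plate controls were DMSO-treated cells for no effect and wells lacking cells for full effect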
# SufuKO cytotox: cytotoxic in Gli-SUFU antagonist counter-screen; shares compounds with Gli-Sufu antag; Sufu-KO-LIGHT cells cytotoxicity, ATP luminescence; cytotoxicity, % at 5 µM; 32% of 2,500 active; AID 651994;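 active = mean cytotoxicity at 5 µM above about 25%, limit read from the data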;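 also: cells exposed to compound overnight for roughly 16 to 18 hours; plate controls were DMSO wells with cells for no effect and medium without cells for full effect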
# Wnt3a counter: Wnt3a reporter inhibition counter-screen; shares compounds with Gli-Sufu antag; Wnt-LIGHT cells, Wnt3a-driven luciferase reporter, luminescence; inhibition, % at 6.25 µM; 20% of 2,500 active;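 active = mean inhibition above about 25%, limit read from the data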
# The depositor's hits bear a star; ? = inconclusive; . = no result given.
SMILES,697 NFkB inh,Lipid droplet,Jurkat NFkB inh,H9c2 TAG inh,Gli-Sufu antag,iPSC survival up,Hep lipid conf,AML12 tox img,AML12 tox ATP,others
COC(=O)C1=C(C(=O)OC)SC(=C2C(=S)C(C)(C)N(C(=O)C(C)C)c3ccccc32)S1,7.6,56.8*,6.5,.,11.7,-0.9,102.1*,0.568,16.5,
COc1cccc(C(=O)NC2CCCc3c2cnn3-c2cc(C)cc(C)c2)c1 (stereo unspecified),16.6,73.8*,0.7,30.9,8.8,1.0,107.8*,-0.268,9.9,
Nc1c(Cl)ncnc1N/N=C/c1ccnc2ccccc12,-14.0,-14.6,-22.7,.,-17.4,-2.3,.,.,.,
CCCCOc1ccc(C(C)NC(=O)CCS(=O)(=O)Cc2ccc(C)cc2)cc1 (stereo unspecified),11.4,51.8*,12.9,29.2,4.0,-2.5,103.0*,-0.154,.,
CC(=O)NC(c1ccccc1)c1nc(-c2cnc3ccccc3c2)cs1 (stereo unspecified),.,.,.,6.0,.,-0.7,.,.,.,
Cc1nc(Nc2ccc(C(=O)O)cc2)sc1-c1ccccc1,-284.4,1.4,-35.7,9.9,-60.2,-1.3,.,.,.,697 NFkB conf=-401.2
C#CC(=O)N(c1ccc(OC)c(OC)c1)C(C(=O)NC1CCCC1)c1cccs1 (stereo unspecified),100.6*,109.5*,100.0*,.,70.1*,-3.2,?,34.8*,.,Jurkat NFkB conf=85.2*;697 NFkB conf=101.8*
CCCN(CCC)c1ncnc2c1cnn2-c1ccc(OC)cc1,-348.6,-2.7,-160.9,.,-56.0,-1.5,.,.,.,Jurkat NFkB conf=-103.4;697 NFkB conf=-363.4
CCCCc1ccc(-c2ccc(C)cc2O)nc1,-317.4,.,-150.5,-2.5,-91.2,-2.0,.,.,.,Jurkat NFkB conf=-129.4;697 NFkB conf=-253.0
CN(C)CCOC1(Cc2ccc(F)cc2)CCC(C(C)(C)C)CC1 (stereo unspecified),.,.,.,30.4,22.9,-1.0,.,.,.,
CCOC(=O)CSc1c(-c2cccs2)[nH]c2ccccc12,2.3,82.9*,2.7,.,52.2,-1.8,95.4*,-0.712,3.7,Gli-Sufu confirm=65.1*;SufuKO cytotox=4.5;Wnt3a counter=14.3
O=C(Nc1cccc(S(=O)(=O)N2CCOCC2)c1)c1ccc(Cl)c([N+](=O)[O-])c1,11.5,60.7*,10.6,8.2,-13.1,-1.8,26.9,0.797,.,
Cc1ccc(-n2nc3c(=O)n(CC(=O)NCCCc4ccccc4)nc(C)c3c2C)cc1,4.4,65.0*,41.6,.,-16.1,-0.5,81.3*,-0.421,26.6,
Cc1cc(N2CCC(C)CC2)nc(-c2ccccc2O)n1,7.8,2.2,3.5,-9.5,-1.2,-0.8,.,.,.,
COC(=O)C1C(=O)c2c([nH]c(C(=O)OC3CCCC3C)c2C)CC1C (stereo unspecified),-161.2,16.9,-180.2,.,-69.5,-1.6,.,.,.,Jurkat NFkB conf=-112.0
Cc1cc(C(=O)CN2C(=O)c3ccccc3S2(=O)=O)c(C)n1-c1ccccc1,-33.6,64.7*,65.9*,-6.3,14.8,-1.5,24.1,-0.277,.,Jurkat NFkB conf=-0.9
Cc1cc(C)nc(Nc2nc(-c3ccccc3)cs2)n1,-465.9,-5.1,-199.5,-2.2,-44.3,-0.4,.,.,.,Jurkat NFkB conf=-122.2;697 NFkB conf=-349.1
COc1ccc(OC)c(CCNC(=O)C(C)n2nc(C)c3c(C)n(-c4ccc(C)cc4)nc3c2=O)c1 (stereo unspecified),40.0*,60.3*,48.7,.,12.2,-0.4,99.3*,-0.0521,22.5,697 NFkB conf=86.6*
OCCOCCn1c(C2CCCN2c2nc(-c3ccc(F)cc3)cs2)nc2cc(C(F)(F)F)ccc21 (stereo unspecified),4.9,.,5.7,15.4,2.3,-2.0,.,.,.,
COc1ccccc1NS(=O)(=O)c1ccc(N/N=C/c2c(C)nn(-c3ccccc3)c2N2CCCC2)c([N+](=O)[O-])c1,-29.3,99.9*,-5.4,.,4.4,-0.9,114.4*,-1.05,24.9,
O=C(CCNC(=O)C1CCN(S(=O)(=O)c2ccc(F)cc2)CC1)NCc1ccccc1Cl,0.1,50.6*,7.0,.,-25.3,0.6,21.8,-0.597,.,
O=S(=O)(Nc1ccc2c(c1)OCO2)c1ccc(Cl)cc1F,12.7,.,0.8,-29.9,-4.0,-1.4,.,.,.,
CC(=O)CSc1nc2cc3c(cc2cc1C#N)OCCO3,-304.5,-9.6,-191.3,21.1,-149.7,-0.8,.,.,.,Jurkat NFkB conf=-160.7;697 NFkB conf=-389.1
OCCCNc1cc(-c2ccnc(Nc3cccc(Cl)c3)n2)ccn1,85.3*,77.4*,98.6*,89.6*,75.0*,-1.3,90.0*,27.4*,.,Jurkat NFkB conf=99.9*;697 NFkB conf=90.8*
O=C(CSc1nnc(-c2ccc(O)cc2)o1)Nc1ccccc1,-74.7,-0.9,-134.5,.,-33.7,-0.6,.,.,.,
CCOc1cc(/C=N\Nc2nc(Nc3ccccc3)nc(N3CCOCC3)n2)ccc1OC(=O)c1ccco1,59.0*,132.0*,-62.1,128.5,35.6,-1.3,108.8*,20.5*,.,697 NFkB conf=46.1*
Cc1cc2ccccn2c1C(=O)c1cc([N+](=O)[O-])cc([N+](=O)[O-])c1,-3.3,-8.8,16.5,-9.4,-6.0,-0.5,.,.,.,
O=C(Nc1nc2ccccc2[nH]1)c1ccc(OC(F)F)cc1,-324.8,7.6,-164.9,.,-167.9,-0.7,.,.,.,Jurkat NFkB conf=-94.3;697 NFkB conf=-397.1
O=Nc1c(-c2c(O)[nH]c3cc(Br)ccc23)[nH]c2ccccc12,-321.3,75.1*,39.1,83.6*,-53.6,-3.7,111.8*,2.53,67.4*,697 NFkB conf=-348.8
COc1ccc(CNC(=O)C2CCCN(C(=O)Nc3ccccc3OC)C2)cc1 (stereo unspecified),8.1,81.1*,-1.5,.,9.4,-0.6,98.8*,-0.726,10.1,
